These results are taken from ChEMBL document CHEMBL2086368, “Sulfonilamidothiopyrimidone and thiopyrimidone derivatives as selective COX-2 inhibitors: synthesis, biological evaluation, and docking studies” (Eur J Med Chem, 2012).

Calls of active or inactive are those of the source. The rule behind the calls is not given here.

Data set [1] relates to PBL. In words: Cytotoxicity against IL2-stimulated human PBL assessed as cell death at 10 uM after 24 hrs by MTT assay. In kind it is cell-based. The essentials: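 IL-2-treated human PBLs given 1, 10 or 50 (micromolar) test agent for 24 h. Viability read by MTT (0.15 mg/ml, 4 h, 37 °C) reduction to formazan, absorbance at 570 nm with 655 nm reference. DMSO served as cell-death control.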
(In general: Tetrazolium assays rely on reduction of a dye to a coloured formazan, in cell work by metabolically active cells.)

The target of data set [2] is T1, Prostaglandin G/H synthase 2 (Homo sapiens) (UniProt P35354).
T1 sequence (whole entry): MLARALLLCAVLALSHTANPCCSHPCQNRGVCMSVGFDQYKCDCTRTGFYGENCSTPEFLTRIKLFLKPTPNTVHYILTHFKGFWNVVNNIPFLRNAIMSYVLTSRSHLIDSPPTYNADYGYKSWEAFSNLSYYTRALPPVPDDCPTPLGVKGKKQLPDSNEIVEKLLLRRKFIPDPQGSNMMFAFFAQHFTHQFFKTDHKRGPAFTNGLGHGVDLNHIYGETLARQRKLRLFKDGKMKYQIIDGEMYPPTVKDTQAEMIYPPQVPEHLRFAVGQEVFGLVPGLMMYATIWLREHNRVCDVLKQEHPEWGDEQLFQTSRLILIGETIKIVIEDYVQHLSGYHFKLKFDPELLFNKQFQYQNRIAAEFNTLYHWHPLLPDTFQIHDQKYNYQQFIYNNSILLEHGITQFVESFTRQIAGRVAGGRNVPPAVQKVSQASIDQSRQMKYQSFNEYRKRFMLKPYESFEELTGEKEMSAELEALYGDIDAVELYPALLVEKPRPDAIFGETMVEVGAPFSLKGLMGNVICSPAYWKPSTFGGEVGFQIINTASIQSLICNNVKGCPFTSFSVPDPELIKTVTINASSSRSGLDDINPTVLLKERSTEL
In words: Increase of COX2-mediated PGE2 production in PMA-Ion-stimulated human PBL at 10 uM after 24 hrs by ELISA. For orientation: An ELISA detects its analyte on a solid surface through an enzyme-linked reagent.

The target in data set [3] is T1, Prostaglandin G/H synthase 2 (Homo sapiens). In words: Increase of COX2-mediated PGE2 production in PMA-Ion-stimulated human PBL at 10 uM after 24 hrs by ELISA relative to control.
The target is the same in data set [4]. Kind of data set: Inhibition of COX2-mediated PGE2 production in PMA-Ion-stimulated human PBL at 10 uM after 24 hrs by ELISA.
Data set [5] deals with PBL. In words: Inhibition of COX2 expression in PMA-Ion-stimulated human PBL at 10 uM after 20 hrs by Western blot analysis. The format is functional, cell-based. The essentials: (§1)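 PBLs treated with PMA 15 ng/ml plus ionomycin, alone or with inhibitor, for 20 h at 37 °C; NS398 as inhibition control. Lysates quantified by BCA, resolved on 10% SDS-PAGE, semidry-blotted to PVDF, probed with rabbit anti-human COX-2 (1:500) and anti-α-tubulin loading control, ECL detection.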
A general note: A western blot detects proteins with antibodies after separation by electrophoresis.

The test system of data set [6] is PBL. In words: Antiproliferative activity against human PBL assessed as incorporation of BrdU at 10 uM after 2 to 24 hrs. In kind it is cell-based. The gist of the method:
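Human PBLs in RPMI 1640 with 10% heat-inactivated FCS, 1% penicillin/streptomycin, 2 mM L-glutamine, stimulated with PHA and 60 U/ml IL-2; exposed to test agent for 24 h at 37 °C, 5% CO2. DNA synthesis read by immunochemical detection of incorporated BrdU after partial DNA denaturation.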

Data set [7] has as its target Prostaglandin G/H synthase 2 (Ovis aries) (UniProt P79208). The following applies: at 5 nM.
In data set [8] the test system is PBL. Kind of data set: Inhibition of COX2 expression in PMA-Ion-stimulated human PBL at 5 uM after 20 hrs by Western blot analysis. In kind it is functional, cell-based. The essentials:
as §1

Chain of Prostaglandin G/H synthase 2 (Ovis aries) (P79208 whole entry, looked up): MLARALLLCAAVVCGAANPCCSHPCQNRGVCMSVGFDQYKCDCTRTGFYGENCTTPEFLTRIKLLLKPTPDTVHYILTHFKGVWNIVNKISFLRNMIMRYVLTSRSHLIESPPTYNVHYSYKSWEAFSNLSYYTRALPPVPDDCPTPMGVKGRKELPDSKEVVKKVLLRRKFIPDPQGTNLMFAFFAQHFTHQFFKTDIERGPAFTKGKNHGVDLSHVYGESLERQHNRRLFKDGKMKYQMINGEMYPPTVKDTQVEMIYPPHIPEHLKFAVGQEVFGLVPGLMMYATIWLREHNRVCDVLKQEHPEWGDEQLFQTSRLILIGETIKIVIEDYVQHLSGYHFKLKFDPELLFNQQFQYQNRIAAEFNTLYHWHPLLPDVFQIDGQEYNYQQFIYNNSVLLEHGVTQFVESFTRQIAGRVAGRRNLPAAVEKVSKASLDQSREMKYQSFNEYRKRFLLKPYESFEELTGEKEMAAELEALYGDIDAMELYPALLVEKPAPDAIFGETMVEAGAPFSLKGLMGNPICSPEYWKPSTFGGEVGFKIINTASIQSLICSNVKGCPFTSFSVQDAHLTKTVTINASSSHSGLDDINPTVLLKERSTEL

For the compound `CS(=O)(=O)Nn1c(Sc2ccccc2C(=O)O)nc2ccsc2c1=O`, in the data set with PBL [1], the Activity entry is “Non-toxic”. For the same compound, in data set [2], the result was Active.

For `CS(=O)(=O)Nn1c(Sc2ccc([N+](=O)[O-])cc2[N+](=O)[O-])nc2sc3c(c2c1=O)CCCC3`, the Activity entry in the data set with PBL [1] was “Non-toxic”.

Take `CS(=O)(=O)Nn1c(SC2CCCCC2)nc2sc(-c3ccccc3)cc2c1=O`: the Activity entry in the data set with PBL [1] is “Non-toxic”. For the same compound, the fold change (FC) in data set [3] was 2.9.

What is called inhibition is the drop in the measured response relative to a control, in per cent. Regarding `O=c1c2sc3ccccc3c2nc2n1N=C(c1ccccc1)CS2`, in the data set with PBL [1], the Activity entry was “Non-toxic”. For the same compound, in data set [4], the inhibition result was “inactive”.

In the case of `CS(=O)(=O)Nn1c(Sc2ccc(F)cc2F)nc2sc(-c3ccccc3)cc2c1=O`, the Activity result with PBL [1] and with PBL [6] was “Non-toxic” in each case. Further, the inhibition result with PBL [5] was “Active”. Moreover, the inhibition was above 50% in data set [4] and 50% in data set [7].

As to `CS(=O)(=O)Nn1c(Sc2ccccc2C(=O)O)nc2sc(-c3ccccc3)cc2c1=O`, the Activity result in the data set with PBL [1] and in the data set with PBL [6] was “Non-toxic” each time. Moreover, the inhibition result in the data set with PBL [5] was “Active”. Also, the inhibition amounted to 20% in data set [4] and 50% in data set [7].

For the compound `COc1ccc(C2=Nn3c(nc4sc(-c5ccccc5)cc4c3=O)SC2)cc1`, the Activity entry with PBL [1] is on record as “Non-toxic”. In data set [4], the inhibition entry is “inactive”.

On to `CC(Sc1nc2c(sc3ccccc32)c(=O)n1N)C(=O)O` (configuration not stated), for which the Activity result in the data set with PBL [1] is listed as “Non-toxic”.

With `Nn1c(SC(C(=O)O)c2ccccc2)nc2c([nH]c3ccccc32)c1=O` (configuration not stated), the Activity entry with PBL [1] is on record as “Non-toxic”.

With `CCc1nn2c(=O)c3cc(-c4ccccc4)sc3nc2s1`, the Activity result in the data set on PBL [1] is given as “Non-toxic”.

In the case of `O=C1Nn2c(nc3c(sc4ccccc43)c2=O)SC1c1ccccc1` (configuration not stated), in the data set with PBL [1], the Activity entry is given as “Non-toxic”. Also, the outcome in data set [2] was Active.

In the case of `Cc1sc2nc(SC3CCCCC3)n(NS(C)(=O)=O)c(=O)c2c1C`, the Activity entry in the data set with PBL [1] is “Non-toxic”. In addition, the outcome in data set [2] was Active.

In the case of `CS(=O)(=O)Nn1c(Sc2ccccc2[N+](=O)[O-])nc2sc(-c3ccccc3)cc2c1=O`, the Activity result in the data set with PBL [1] and with PBL [6] was “Non-toxic” each time. For the same compound, the inhibition entry in the data set with PBL [5] was “Active”. The inhibition in data set [4] amounted to 20%; in data set [7], 50%.

Regarding `CS(=O)(=O)Nn1c(Sc2ccc([N+](=O)[O-])cc2)nc2sc(-c3ccccc3)cc2c1=O`, the Activity entry in the data set with PBL [1] and in the data set with PBL [6] was “Non-toxic” in each case. Also, the inhibition result in the data set with PBL [5] was “Active”. The inhibition is 20% in data set [4] and 50% in data set [7].

Turning to `CS(=O)(=O)Nc1ccc([N+](=O)[O-])cc1OC1CCCCC1`, in the data set on PBL [8], the inhibition entry is “Active”.
